Assay results from different studies.
Lines come from different studies, so protocols differ.
Target: Calcium/calmodulin-dependent protein kinase type 1 (CAMK1, Homo sapiens, UniProt Q14012)

COc1cc(Nc2ncc(F)c(Nc3ccc4c(n3)NC(=O)C(C)(C)O4)n2)cc(OC)c1OC  inhibition (binding, competition with immobilised ligand; 10 µM): 97%
COc1ncccc1-c1cnn2ccc(N3CCN(C(=O)OC(C)C)CC3)nc12  remaining binding (binding, competition with immobilised ligand; 1 µM): 100%
Cn1cc(-c2cc(F)cc(N3CCn4c(cc5c4CCCC5)C3=O)c2CO)cc(Nc2ccc(N3CCN(C4COC4)CC3)cn2)c1=O  inhibition (enzyme activity, inhibitor; 0.1 µM): 0%
Cc1nn(C)cc1-c1nc2c(N3CCN(Cc4ccc(Cl)cc4)CC3)c(Cl)cnc2[nH]1  remaining binding (binding, competition with immobilised ligand; 1 µM): 100%
C#Cc1n[nH]c2c(-c3cn(C(C)c4ccccn4)c(=O)[nH]c3=O)cc(F)cc12 (stereo not shown)  inhibition (enzyme activity, inhibitor; 1 µM): -18.7%
CC(C)(C)c1cc(C=C(C#N)C#N)cc(Br)c1O  remaining activity (enzyme activity, inhibitor; 0.5 µM): 97.5%
N#CC1(c2ccccn2)CCN(Cc2cc(C(=O)O)c(=O)n3ccccc23)CC1  remaining binding (cell-free assay, competition with immobilised ligand; 1 µM): 76%
O=c1[nH]c2ccccc2n1C1CCN(Cc2ccc(-c3[nH]c4cc5ncnc5cc4nc3-c3ccccc3)cc2)CC1  remaining signal (cell-free assay; 0.5 µM): 95.1%
C#Cc1n[nH]c2c(-c3cn([C@@H](C)c4ccccc4)c(=O)[nH]c3=O)cc(F)cc12  inhibition (enzyme activity, inhibitor; 0.1 µM): 14.4%
Cn1cncc1[C@@](O)(COc1ccc(C#N)cc1-c1ccc(OC(F)(F)F)cc1)c1ccc(C#N)cc1  remaining binding (cell-free assay, competition with immobilised ligand; 1 µM): 100%
